Assay results from ChEMBL document CHEMBL1122917, “Vinblastin-23-oyl amino acid derivatives: chemistry, physicochemical data, toxicity, and antitumor activities against P388 and L1210 leukemias” (J Med Chem, 1985).
Where “and” joins values, the source holds several entries; their conditions need not be identical. Identical values can stand only once.

How the values were obtained:
[1] = Acute iv toxicity against Swiss strain of 40 mice after 4 doses of injection; type: organism-based; conditions: mouse, in vivo
Summary of the method: (§1)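 Acute toxicity in Swiss, CD1 or NMRI mice. Drugs given iv as sulfate salts. LD50 taken at day 14 from several dose levels, with 40–[…] mice per drug and strain.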

[2] = Acute iv toxicity against mice after a dose of injection; type: organism-based; conditions: mouse, in vivo
[3] = tested on: Mus musculus; assay: Percent increase in life span at dose 6 mg/kg/day in 10 mice implanted with P388 leukemia cell line; type: functional
Summary of the method: (§2)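 Female DBA2 mice inoculated iv on day 0 with 10^4 P388 cells; single iv treatment on day 1 with drug as sulfate salt in physiological saline. Survival followed; %ILS from all deaths and survivors as (T/C × 100) − 100, maximal MST 30 days; survivors counted on days 30 and 60. Most experiments confirmed three times.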

[4] = tested on: Mus musculus; assay: Number of survivors of DBA2 mice on 60th day after inoculation with L1210 leukemia cell line intraperitoneally at a dose of 2 mg/kg/day; 0/10; type: functional; conditions: route intraperitoneal
[5] = tested on: Mus musculus; assay: Number of survivors of DBA2 mice on 60th day after inoculation with L1210 leukemia cell line intraperitoneally at a dose of 3 mg/kg/day; 0/10; type: functional; conditions: route intraperitoneal
[6] = tested on: Mus musculus; assay: Number of survivors of DBA2 mice on 60th day after inoculation with L1210 leukemia cell line intraperitoneally at a dose of 6 mg/kg/day; 0/10; type: functional; conditions: route intraperitoneal
[7] = tested on: Mus musculus; assay: Percent increase in life span of DBA2 mice after inoculation with L1210 leukemia intravenously at a dose of 3 mg/kg per day; type: functional; conditions: route intravenous
Summary of the method: (§3)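 Female DBA2 mice inoculated iv on day 0 with 10^4 L1210 cells; drugs given iv as sulfate salts in physiological saline, mostly once on day 1. %ILS from all deaths and survivors as (T/C × 100) − 100; survivors scored on days 30 and 60.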

[8] = tested on: Mus musculus; assay: Percent increase in life span of DBA2 mice after inoculation with L1210 leukemia intravenously at a dose of 4 mg/kg per day; type: functional; conditions: route intravenous; summary of the method: as §3
[9] = tested on: Mus musculus; assay: Percent increase in life span of DBA2 mice after inoculation with L1210 leukemia intravenously at a dose of 5 mg/kg per day; type: functional; conditions: for ILS at 5 mg/kg/day: Mus musculus, L1210, iv; summary of the method: as §3
[10] = tested on: Mus musculus; assay: Percent increase in life span of DBA2 mice after inoculation with L1210 leukemia intravenously at a dose of 6 mg/kg per day; type: functional; conditions: route intravenous; summary of the method: as §3
[11] = tested on: Mus musculus; assay: Percent increase in life span of DBA2 mice after inoculation with L1210 leukemia intravenously at a dose of 7 mg/kg per day; type: functional; conditions: route intravenous; summary of the method: as §3
[12] = tested on: Mus musculus; assay: Number of survivors on 60th day at dose 6 mg/kg/day in 10 mice implanted with P388 leukemia cell line; 0/10; type: functional
[13] = tested on: Mus musculus; assay: Percent increase in life span at dose 7 mg/kg/day in 10 mice implanted with P388 leukemia cell line; type: functional; summary of the method: as §2
[14] = tested on: Mus musculus; assay: Percent increase in life span at dose 8 mg/kg/day in 10 mice implanted with P388 leukemia cell line; type: functional; summary of the method: as §2
[15] = tested on: Mus musculus; assay: Number of survivors of DBA2 mice on 30th day after inoculation with L1210 leukemia cell line intravenously at a dose of 4 mg/kg/day; 0/10; type: functional; conditions: route intravenous
[16] = tested on: Mus musculus; assay: Number of survivors of DBA2 mice on 30th day after inoculation with L1210 leukemia cell line intravenously at a dose of 5 mg/kg/day; 0/10; type: functional; conditions: route intravenous
[17] = tested on: Mus musculus; assay: Number of survivors of DBA2 mice on 30th day after inoculation with L1210 leukemia cell line intravenously at a dose of 7 mg/kg/day; 0/10; type: functional; conditions: route intravenous
[18] = tested on: Mus musculus; assay: Number of survivors of DBA2 mice on 30th day after inoculation with L1210 leukemia cell line intravenously at a dose of 9 mg/kg/day; 0/10; type: functional; conditions: route intravenous
[19] = tested on: Mus musculus; assay: Percent increase in life span at dose 3 mg/kg/day in 10 mice implanted with P388 leukemia cell line; type: functional; summary of the method: as §2
[20] = tested on: Mus musculus; assay: Percent increase in life span at dose 4 mg/kg/day in 10 mice implanted with P388 leukemia cell line; type: functional; summary of the method: as §2
[21] = tested on: Mus musculus; assay: Percent increase in life span at dose 5 mg/kg/day in 10 mice implanted with P388 leukemia cell line; type: functional; summary of the method: as §2
[22] = tested on: Mus musculus; assay: Number of survivors on 60th day at dose 4 mg/kg/day in 10 mice implanted with P388 leukemia cell line for 1st scheduled day; 0/10; type: functional
[23] = tested on: Mus musculus; assay: Number of survivors on 60th day at dose 5 mg/kg/day in 10 mice implanted with P388 leukemia cell line; 0/10; type: functional
[24] = tested on: Mus musculus; assay: Number of survivors of DBA2 mice on 30th day after inoculation with L1210 leukemia cell line intraperitoneally at a dose of 2 mg/kg/day; 0/10; type: functional; conditions: route intraperitoneal
[25] = tested on: Mus musculus; assay: Number of survivors of DBA2 mice on 30th day after inoculation with L1210 leukemia cell line intraperitoneally at a dose of 3 mg/kg/day; 0/10; type: functional; conditions: route intraperitoneal
[26] = tested on: Mus musculus; assay: Number of survivors on 30th day at dose 4 mg/kg/day in 10 mice implanted with P388 leukemia cell line; 0/10; type: functional
[27] = tested on: Mus musculus; assay: Number of survivors of DBA2 mice on 60th day after inoculation with L1210 leukemia cell line intravenously at a dose of 4 mg/kg/day; 0/10; type: functional; conditions: route intravenous
[28] = tested on: Mus musculus; assay: Number of survivors of DBA2 mice on 60th day after inoculation with L1210 leukemia cell line intravenously at a dose of 5 mg/kg/day; 0/10; type: functional; conditions: route intravenous
[29] = tested on: Mus musculus; assay: Number of survivors of DBA2 mice on 60th day after inoculation with L1210 leukemia cell line intravenously at a dose of 6 mg/kg/day; 0/10; type: functional; conditions: route intravenous
[30] = tested on: Mus musculus; assay: Number of survivors of DBA2 mice on 60th day after inoculation with L1210 leukemia cell line intravenously at a dose of 7 mg/kg/day; 0/10; type: functional; conditions: route intravenous
[31] = Acute iv toxicity against rat after a dose of injection; type: organism-based; conditions: in vivo
[32] = Acute iv toxicity against NMRI strain of 100 mice after 7 doses of injection; type: organism-based; conditions: mouse, in vivo; summary of the method: as §1
[33] = tested on: Mus musculus; assay: Number of survivors of DBA2 mice on 60th day after inoculation with L1210 leukemia cell line intravenously at a dose of 3 mg/kg/day; 0/10; type: functional; conditions: route intravenous
[34] = tested on: Mus musculus; assay: Percent increase in life span of BDF1 mice after inoculation with P388 leukemia intraperitoneally at a dose of 2 mg/kg per day; conditions: P388, ip
[35] = tested on: Mus musculus; assay: Percent increase in life span of BDF1 mice after inoculation with P388 leukemia intraperitoneally at a dose of 6 mg/kg per day; conditions: P388, ip
[36] = tested on: Mus musculus; assay: Number of survivors of DBA2 mice on 60th day after inoculation with L1210 leukemia cell line intravenously at a dose of 2.5 mg/kg/day; 0/10; type: functional; conditions: route intravenous
[37] = tested on: Mus musculus; assay: Number of survivors on 30th day at dose 2 mg/kg/day in 10 mice implanted with P388 leukemia cell line; 0/10; type: functional
[38] = tested on: Mus musculus; assay: Number of survivors on 60th day at dose 8 mg/kg/day in 10 mice implanted with P388 leukemia cell line; 0/10; type: functional; summary of the method: as §2
[39] = tested on: Mus musculus; assay: Number of survivors on 60th day at dose 7 mg/kg/day in 10 mice implanted with P388 leukemia cell line; 0/10; type: functional; summary of the method: as §2

## CC[C@]1(O)C[C@@H]2CN(CCc3c([nH]c4ccccc34)[C@@](C(=O)OC)(c3cc4c(cc3OC)N(C)[C@H]3[C@@](O)(C(=O)OC)[C@H](OC(C)=O)[C@]5(CC)C=CCN6CC[C@]43[C@@H]65)C2)C1 [VINBLASTINE]
[1]
  LD50: 26 mg/kg
[2]
  LD50: 10 mg/kg
[3]
  ILS at 6 mg/kg/day: 48%
[4]
  Survivors: 0
[5]
  Survivors: 0
[6]
  Survivors: 0
[7]
  ILS at 3 mg/kg/day: 30.3%
[8]
  ILS at 4 mg/kg/day: 31.9%
[9]
  ILS at 5 mg/kg/day: 37%
[10]
  ILS at 6 mg/kg/day: 24.7%
[11]
  ILS at 7 mg/kg/day: 35%
[12]
  Survivors: 0
[13]
  ILS at 7 mg/kg/day: 59.3%
[14]
  ILS at 8 mg/kg/day: 72.9%
[15]
  Survivors: 0
[16]
  Survivors: 0
[17]
  Survivors: 0
[18]
  Survivors: 0
[19]
  ILS at 3 mg/kg/day: 30.8%
[20]
  ILS: 42.3% and 112%
[21]
  ILS at 5 mg/kg/day: 47.1%
[22]
  Survivors: 0
[23]
  Survivors: 0
[24]
  Survivors: 0
[25]
  Survivors: 0
[26]
  Survivors: 0
[27]
  Survivors: 0
[28]
  Survivors: 0
[29]
  Survivors: 0
[30]
  Survivors: 0
[31]
  LD50: 2.9 mg/kg
[32]
  LD50: 27.4 mg/kg
[33]
  Survivors: 0
[34]
  ILS at 2 mg/kg/day: 54%
[35]
  ILS at 6 mg/kg/day: -61%

## CC[C@]1(O)C[C@H]2CN(CCc3c([nH]c4ccccc34)[C@@](C(=O)OC)(c3cc4c(cc3OC)N(C=O)[C@H]3[C@@](O)(C(=O)OC)[C@H](OC(C)=O)[C@]5(CC)C=CCN6CC[C@]43[C@@H]65)C2)C1 [VINCRISTINE]
[2]
  LD50: 1 mg/kg
[7]
  ILS at 3 mg/kg/day: 28.8%
[8]
  ILS at 4 mg/kg/day: 24%
[9]
  ILS at 5 mg/kg/day: 36%
[15]
  Survivors: 0
[16]
  Survivors: 0
[24]
  Survivors: 0
[36]
  Survivors: 0
[37]
  Survivors: 0
[27]
  Survivors: 0
[28]
  Survivors: 0
[31]
  LD50: 1 mg/kg
[33]
  Survivors: 0
[34]
  ILS at 2 mg/kg/day: 53%

## CC[C@]1(O)C[C@@H]2CN(CCc3c([nH]c4ccccc34)[C@@](C(=O)OC)(c3cc4c(cc3OC)N(C)[C@H]3[C@@](O)(C(N)=O)[C@H](O)[C@]5(CC)C=CCN6CC[C@]43[C@@H]65)C2)C1 [VINDESINE]
[2]
  LD50: 6.3 mg/kg
[3]
  ILS at 6 mg/kg/day: 32%
[4]
  Survivors: 0
[5]
  Survivors: 0
[6]
  Survivors: 0
[9]; route intravenous
  ILS: 11.5% and 25.7%
[11]
  ILS at 7 mg/kg/day: -9.1%
[12]
  Survivors: 0
[13]
  ILS at 7 mg/kg/day: 24%
[14]
  ILS at 8 mg/kg/day: -46%
[16]
  Survivors: 0
[17]
  Survivors: 0
[19]
  ILS at 3 mg/kg/day: 23%
[20]; Mus musculus, P388
  ILS at 4 mg/kg/day: 25.5%
[21]
  ILS at 5 mg/kg/day: 30.2%
[38]
  Survivors: 0
[22]
  Survivors: 0
[23]
  Survivors: 0
[24]
  Survivors: 0
[25]
  Survivors: 0
[36]
  Survivors: 0
[26]
  Survivors: 0
[37]
  Survivors: 0
[39]
  Survivors: 0
[28]
  Survivors: 0
[30]
  Survivors: 0
[31]
  LD50: 2.6 mg/kg
[33]
  Survivors: 0
[34]
  ILS at 2 mg/kg/day: 89.5%
[35]
  ILS at 6 mg/kg/day: -47%
